Screens (PubChem)
p47phox inh: inhibitors of human p47phox binding; P14598; p47phox/p22phox peptide binding, fluorescence polarization, 2 h; inhibition, % at 24.7 µM; hit rate 0.53% among 220,000
RBBP9 inhibitor: inhibitors of human serine hydrolase RBBP9; hit rate 0.2% among 220,000; AID 1515; inhibition, % at 7.94 µM; O75884; recombinant RBBP9, FP-Rh probe fluorescence polarization;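 active = inhibition above the campaign mean of all tested compounds plus 3 SD, cut at about 14% in these data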
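System: RBBP9 protein / Quantity: 2.5 µM RBBP9 dispensing solution, before mixing / Also added: Serine-hydrolase probe FP-Rh, 375 nM pre-mixing / Dosing: 7.94 µM single dose, 0.794% DMSO / Timing: enzyme-compound preincubation 30 min, then probe labeling 45 min, 25 °C / Signal: FP readout at 525/598 nm / Controls: DMSO-treated enzyme wells and wells lacking RBBP9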
14-3-3 Bad inh: disrupts binding of bovine 14-3-3 zeta to phospho-Bad peptide; inhibition, % at 21.7 µM; hit rate 0.71% among 220,000; P63103; TR-FRET 14-3-3zeta/Dy647-pBad peptide displacement, 1 h;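 active = inhibition above about 70%, limit read from the data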
Wee1 stabilizer: human Wee1 degradation inhibition, primary screen. P30291. HeLa Luc-Wee1K328M stability, luciferase luminescence; 100% = proteasome inhibitor MG132 effect. reporter increase, % at 5 µM. hit rate 1.2% among 220,000. AID 1321;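 active = activation above the mean of all tested compounds plus 3 SD, set per screening run, cut at about 8.8% in these data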;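 note: cells exposed to compound for 20 h before luminescence read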
eIF4E-4G inh: eIF4E/eIF4G interaction inhibition in translation initiation. P63073+Q04637. TR-FRET eIF4E-eIF4GI(517-606) binding, 2 h. inhibition, % at 21.7 µM. hit rate 0.37% among 220,000. AID 782
Target sequence (P63073 whole entry, looked up): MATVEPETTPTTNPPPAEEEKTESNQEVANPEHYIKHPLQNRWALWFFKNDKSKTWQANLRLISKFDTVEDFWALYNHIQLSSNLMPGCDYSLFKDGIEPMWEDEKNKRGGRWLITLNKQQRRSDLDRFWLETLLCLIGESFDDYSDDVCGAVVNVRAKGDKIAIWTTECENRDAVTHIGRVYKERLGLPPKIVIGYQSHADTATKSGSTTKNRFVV
Target sequence (Q04637 whole entry, looked up): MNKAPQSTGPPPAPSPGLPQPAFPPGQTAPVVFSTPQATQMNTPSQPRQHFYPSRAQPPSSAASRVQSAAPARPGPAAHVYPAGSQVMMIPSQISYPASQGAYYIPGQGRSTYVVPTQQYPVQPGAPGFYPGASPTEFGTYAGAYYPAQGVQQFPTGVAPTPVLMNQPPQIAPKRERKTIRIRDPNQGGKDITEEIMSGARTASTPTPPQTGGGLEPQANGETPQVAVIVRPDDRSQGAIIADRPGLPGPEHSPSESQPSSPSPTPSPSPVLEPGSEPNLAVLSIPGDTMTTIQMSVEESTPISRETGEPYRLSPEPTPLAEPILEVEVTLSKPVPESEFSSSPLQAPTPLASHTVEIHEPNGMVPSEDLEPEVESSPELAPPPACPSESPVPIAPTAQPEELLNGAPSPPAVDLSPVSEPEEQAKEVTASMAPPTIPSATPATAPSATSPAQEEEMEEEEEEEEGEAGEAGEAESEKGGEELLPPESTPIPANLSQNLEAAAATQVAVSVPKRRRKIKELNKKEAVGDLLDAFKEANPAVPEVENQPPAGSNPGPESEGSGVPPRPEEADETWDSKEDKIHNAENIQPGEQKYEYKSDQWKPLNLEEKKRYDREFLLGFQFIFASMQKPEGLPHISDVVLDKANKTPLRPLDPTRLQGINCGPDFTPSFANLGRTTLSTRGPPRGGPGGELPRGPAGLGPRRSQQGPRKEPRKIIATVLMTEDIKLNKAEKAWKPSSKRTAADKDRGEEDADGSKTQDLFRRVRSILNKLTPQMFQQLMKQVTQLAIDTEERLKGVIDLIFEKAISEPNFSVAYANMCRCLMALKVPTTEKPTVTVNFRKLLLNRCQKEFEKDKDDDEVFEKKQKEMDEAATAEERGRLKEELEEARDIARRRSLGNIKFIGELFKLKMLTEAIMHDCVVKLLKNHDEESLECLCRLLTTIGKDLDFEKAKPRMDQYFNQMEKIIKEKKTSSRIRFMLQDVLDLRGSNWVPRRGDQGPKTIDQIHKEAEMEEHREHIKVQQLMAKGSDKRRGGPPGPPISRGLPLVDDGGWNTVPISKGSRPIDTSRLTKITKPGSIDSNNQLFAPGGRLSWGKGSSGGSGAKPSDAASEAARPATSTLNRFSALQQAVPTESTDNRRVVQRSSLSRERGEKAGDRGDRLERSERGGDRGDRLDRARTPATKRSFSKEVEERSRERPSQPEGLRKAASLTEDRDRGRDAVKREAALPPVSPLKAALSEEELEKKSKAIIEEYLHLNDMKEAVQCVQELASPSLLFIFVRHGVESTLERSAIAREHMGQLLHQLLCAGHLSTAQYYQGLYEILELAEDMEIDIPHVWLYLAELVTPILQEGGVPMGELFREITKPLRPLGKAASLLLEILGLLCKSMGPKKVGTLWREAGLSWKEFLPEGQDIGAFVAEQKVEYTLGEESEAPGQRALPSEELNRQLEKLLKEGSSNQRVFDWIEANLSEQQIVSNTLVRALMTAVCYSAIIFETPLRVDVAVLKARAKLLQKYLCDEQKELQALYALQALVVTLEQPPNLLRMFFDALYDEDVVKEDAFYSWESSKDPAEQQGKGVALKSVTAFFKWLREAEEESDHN
Large screens that a line does not name were inactive; [ ] = another dose, or the depositor's remark. Compounds with a hit are over-represented: about 2.8% of the library has one in this group of screens.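 Rule for the calls, unless noted: active = inhibition above about 30% (limit read from the data); inactive = the rest.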

COC(=O)c1onc(-c2c(Cl)cccc2Cl)c1C(=O)OC	p47phox inh 47
CCCOc1ccc2oc(=O)c3c(c2c1)CCCN3C(=O)CN(C)Cc1ccccc1	none (no result: 14-3-3 Bad inh, eIF4E-4G inh)
COc1cc(SC)ccc1C(=O)Nc1ccc(C)cc1	none
Cc1cc2cc(CNC(=O)NC3CCCCC3)ccc2[nH]1	none
CCOC(=O)N/N=C(\C)c1ccccc1OC(F)F	none
COc1cc(C(=O)NC(=S)Nc2ccc3oc(=O)ccc3c2)cc(OC)c1OC	none
O=C(OCCN(C1=NS(=O)(=O)c2ccccc21)c1ccccc1Cl)c1ccc(Cl)cc1	Wee1 stabilizer 9.7
Oc1ccc(-c2nc3ccc4ccccc4c3c3c2CCC3)cc1O	Wee1 stabilizer 9.5
COc1cc(CNc2ccc(O)cc2)cc(Br)c1OCc1ccccc1F	none
CCOc1ccc2nc(SC3CC(=O)N(c4ccccc4)C3=O)sc2c1 (stereo unspecified)	none
Cc1ccc(-n2c(=O)c3cc4c(=O)n(-c5ccc(C)c(C)c5)c(=O)c4c(C(=O)c4ccc(C(=O)O)cc4)c3c2=O)cc1C	eIF4E-4G inh 64
CCOC(=O)C1CCCN(Cc2cccs2)C1 (stereo unspecified)	14-3-3 Bad inh 71
Cc1cc(N2CCOCC2)nc(NCc2ccccc2)n1	none
CC(C)c1ccc(C(=O)NN2C(=O)C3CCCCC3C2=O)cc1 (stereo unspecified)	none
CC(C)(C)c1ccc(NC(=O)COC(=O)c2ccc(NS(=O)(=O)c3ccc(F)c(F)c3)cc2)cc1	none
O=C(NCc1ccco1)c1ccc(COc2ccccc2Cl)cc1	Wee1 stabilizer 13
CCOC(=O)C1=NN(C(=O)c2ccccc2)C(O)(c2ccc(C)cc2)C1 (stereo unspecified)	Wee1 stabilizer 15
CCOC(=O)c1c(CSC(=N)N)n(-c2ccc(C)cc2)c2cc(Br)c(OC(C)=O)cc12	p47phox inh 37, Wee1 stabilizer 9.4
O=C(NCCOc1ccccc1)c1cc(C(=O)NCCOc2ccccc2)cc([N+](=O)[O-])c1	none
CCN1C(=O)C(c2ccc(O)cc2)(c2ccc(O)cc2)c2ccccc21	14-3-3 Bad inh 94
CN(C)CCOCCOc1ccccc1-c1ccccc1	14-3-3 Bad inh 87
CC(C)(C)N(Cc1ccccc1)C(=O)COC(=O)Cn1cnc2ccccc2c1=O	none
Cc1ccc2nc(C(C)O)[nH]c2c1 (stereo unspecified)	Wee1 stabilizer 9.5
CN1C(=S)SC(N(O)C(=O)Nc2ccc(Cl)c(Cl)c2)C1(C)C (stereo unspecified)	none
CC(=O)Nc1ccccc1OC(C)C(=O)N1CC(C)CC(C)C1 (stereo unspecified)	none
COc1cc(/C=C2/CC/C(=C/c3ccc(O)c(OC)c3)C2=O)ccc1O	Wee1 stabilizer 10
O=C(CN1CCCc2ccccc21)NC(=O)NC1CCCCC1	Wee1 stabilizer 9.2
CN1CCc2nc(SCC(=O)Nc3ccc(F)cc3)c(C#N)cc2C1	p47phox inh 37
CCC(C)(C)n1nnnc1C(c1ccccc1)N1CCc2ccccc2C1 (stereo unspecified)	none
CCOCCCNC(=O)C1CCN(S(=O)(=O)CC)CC1	Wee1 stabilizer 15
CN(C)/C=N/S(=O)(=O)c1ccc(Cl)cc1	none
O=C1CC(c2ccccc2)CC(O)=C1C=Nc1cccc(Cl)c1 (stereo unspecified)	Wee1 stabilizer 9.6
COc1ccc2c(C)cc3n[nH]c(=S)n3c2c1	eIF4E-4G inh 33
Nc1ccccc1-c1nnc(-c2ccc(-c3ccccc3)cc2)o1	p47phox inh 58 (no result: 14-3-3 Bad inh, eIF4E-4G inh)
CCCn1c(=O)[nH]c(=O)c2c(C(=O)OCC)cc(-c3cccs3)nc21	none
O=C1CC(c2ccco2)CC(O)=C1C=Nc1cc(Cl)cc(Cl)c1 (stereo unspecified)	eIF4E-4G inh 52
Cc1nc2ccc(S(=O)(=O)NC(C(=O)NCc3ccco3)C(C)C)cc2s1 (stereo unspecified)	p47phox inh 121
O=C(CSc1nnc(Cn2cnc3ccccc32)o1)Nc1cccc2ccccc12	none
COc1ccc2nc3cccc(OC)c3nc2c1	none
Cc1ccc(NC(=O)C2CC(=O)Nc3nc4ccccc4n32)c(C)c1 (stereo unspecified)	none
COc1cc2c(cc1OC)CN(C(=O)c1cccc([N+](=O)[O-])c1)CC2	Wee1 stabilizer 10
Nc1ccc(S(=O)(=O)N2CCCc3ccccc32)cc1	eIF4E-4G inh 62
COc1ccc(C/C(N)=N/OC(=O)Cc2ccccc2)cc1OC	p47phox inh 115
CC(=O)Nc1ccc(S(=O)(=O)N2CCCc3ccccc32)cc1	none
CC(C)(C)c1ccc(C(=O)N2CCNCC2)cc1	p47phox inh 38
COc1nc(N)c(S(=O)(=O)c2ccccc2)cc1C#N	none (no result: 14-3-3 Bad inh, eIF4E-4G inh)
CCOCCCNC(=O)C1CCN(S(=O)(=O)N(CC(C)C)CC(C)C)CC1	none
O=C(CSc1nnc(-c2ccc(F)cc2)c2ccccc12)Nc1ccccc1	Wee1 stabilizer 10
Cc1cccc(Nc2ncnc3ccccc23)c1	14-3-3 Bad inh 73
Cc1cccc(NC(=S)NC(=O)CCc2ccccc2)c1C	none
CN(C)S(=O)(=O)c1ccc(C(=O)Nc2cc(=O)n(C)c(=O)n2C)cc1	none
COc1ccc(C(=O)CSc2cc(C)nc3nc(C)nn23)cc1OC	p47phox inh 129
COc1ccc2nc3ccccc3nc2c1N	Wee1 stabilizer 9.0
Cc1ccc(-c2nn(-c3ccccc3)cc2C=O)o1	Wee1 stabilizer 11
Cc1ccc(Nc2c(F)c(F)c(F)c(F)c2C(=O)O)cc1	Wee1 stabilizer 13
OC(CNc1ccccc1)Cn1ccc2ccccc21 (stereo unspecified)	none
COc1ccc(Cc2cnc(N)s2)cc1	none
COc1ccc(S(=O)(=O)N2CCOCC2)cc1NC(=O)Cc1ccc(Cl)c(Cl)c1	none
Cc1ccc(C)c(C(=O)NC2CC(C)(C)NC(C)(C)C2)c1	none
CCOC(=O)/C=C/C(=O)Nc1ccccc1C(=O)NC1CCCCC1	none
O=C(Cc1ccccc1)N1CCc2ccccc21	none
COc1ccc(/C(C)=N/NC(=O)C(NC(=O)c2ccccc2)c2n[nH]c(=O)c3ccccc23)c(OC)c1 (stereo unspecified)	none
O=c1cnnc(N/N=C/c2c[nH]c3ccccc23)[nH]1	p47phox inh 99
Cn1c(=O)c2c(ncn2CCCC(=N)N2CCOCC2)n(C)c1=O	none
CN(C)CCOc1ccccc1-c1ccccc1	14-3-3 Bad inh 72
